Measured values reported in ChEMBL document CHEMBL1153772 (J Nat Prod, 2009).
Converted amounts (≈) assume the structure as drawn. The source made the active and inactive calls. The calls are words filed in the database; no cut-off is given here.

Legend:
ASPC1 = test: Cytotoxicity against human AsPC1 cells; format: functional, cell-based
Summary of the method: (§1)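 IC50 value derived from at least three separate assay runs per sample.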

SNB-19 = test: Cytotoxicity against human SNB19 cells assessed cell growth; format: functional
DU-145 = test: Cytotoxicity against human DU145 cells assessed cell growth; format: functional
MIA PaCa-2 = test: Cytotoxicity against human MIAPaCa2 cells; format: functional, cell-based; summary of the method: as §1
[1] = Metabolic satbility in human liver microsomes assessed as compound remaining at 1 uM after 60 min in the absence of NADPH; format: ADME, Microsome; details: read-out: Stability
HOP-92 = test: Cytotoxicity against human HOP92 cells assessed cell growth; format: functional
SK-MEL-5 = test: Cytotoxicity against human SK-MEL-5 cells assessed cell growth; format: functional
EKVX = test: Cytotoxicity against human EKVX cells assessed cell growth; format: functional
MOLT-4 = test: Cytotoxicity against human MOLT4 cells assessed cell growth; format: functional
[2] = Solubility at pH 7.4; format: physicochemical; details: buffer
SK-MEL-28 = test: Cytotoxicity against human SK-MEL-28 cells assessed cell growth; format: functional
SK-OV-3 = test: Cytotoxicity against human SKOV3 cells assessed cell growth; format: functional
SF-539 = test: Cytotoxicity against human SF539 cells assessed cell growth; format: functional
PANC-1 = test: Cell cycle arrest in human PANC1 cells assessed as accumulation of cells at G1 phase at <=46.5 after 24 hrs by propidium iodide staining method; format: functional, cell-based
Summary of the method: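 PANC-1 cells in RPMI 1640 with 10% FBS, HEPES, antibiotics, glutamine, pyruvate and glucose, at 37°C in 5% CO2, exposed to varying compound concentrations for 24 h alongside methanol vehicle and paclitaxel positive controls. Cells then ethanol-fixed and stained with 0.02 mg/mL propidium iodide plus 0.1 mg/mL RNase A. Flow cytometry collected 10,000 events per sample, and DNA histograms were modelled for phase distribution.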

NCI-H322M = test: Cytotoxicity against human NCI-H322M cells assessed cell growth; format: functional
ACHN = test: Cytotoxicity against human ACHN cells assessed cell growth; format: functional
T47D = test: Cytotoxicity against human T47D cells assessed cell growth; format: functional
HCT-15 = test: Cytotoxicity against human HCT15 cells assessed cell growth; format: functional
OVCAR-3 = test: Cytotoxicity against human OVCAR-3 cells assessed cell growth; format: functional
Pseudomonas aeruginosa = test: […] activity against […] aeruginosa 27853 after 24 hrs by broth dilution assay; format: functional; details: Pseudomonas aeruginosa, 27853, 24 h
Summary of the method: (§2)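 Broth microdilution in microtiter format at a seeding density of 10^3/mL. C. albicans was grown in Sabouraud dextrose broth; S. aureus and P. aeruginosa in cation-supplemented Mueller-Hinton broth. Incubated at 37°C, with growth scored after 24 h. MIC taken as the lowest concentration giving complete growth inhibition.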

[3] = Permeability at 50 uM at pH 6.2 by PAMPA
[4] = Metabolic satbility in mouse liver microsomes assessed as compound remaining at 1 uM after 60 min in the presence of NADPH; format: ADME, Microsome; details: read-out: Stability
HOP-62 = test: Cytotoxicity against human HOP62 cells assessed cell growth; format: functional
[5] = Stability in mouse plasma assessed as compound remaining at 40 uM after 3 hrs in presence of PBS and inorganic phosphate buffer; format: ADME, cell-free; details: read-out: Activity
[6] = Protein binding in mouse plasma at 10 uM; format: ADME, cell-free; details: read-out: PPB (converted)
Homo sapiens [7] = species on record: Homo sapiens; test: Protein binding in human plasma at 10 uM; details: read-out: PPB (converted)
Staphylococcus aureus = test: […] activity against methicillin resistant Staphylococcus aureus 700787 after 24 hrs by broth dilution assay; format: functional; details: Staphylococcus aureus, 700787, 24 h; summary of the method: as §2
HT-29 = test: Cytotoxicity against human HT-29 cells assessed cell growth; format: functional
DLD-1 = test: Cytotoxicity against human DLD1 cells; format: functional, cell-based; summary of the method: as §1
Nucleic Acid = test: Displacement of ethidium bromide from DNA; format: nucleic-acid assay
Homo sapiens [8] = species on record: Homo sapiens; test: Unbound fraction in human plasma at 10 uM
SF-268 = test: Cytotoxicity against human SF268 cells assessed cell growth; format: functional
TK-10 = test: Cytotoxicity against human TK10 cells assessed cell growth; format: functional
NCI-H23 = test: Cytotoxicity against human NCI-H23 cells assessed cell growth; format: functional
[9] = Stability in mouse plasma in presence of PBS at 40 uM after 3 hrs; format: ADME, cell-free; details: read-out: Stability
SNB-75 = test: Cytotoxicity against human SNB75 cells assessed cell growth; format: functional
HCC 2998 = test: Cytotoxicity against human HCC2998 cells assessed cell growth; format: functional
[10] = Unbound fraction in mouse plasma at 10 uM; format: ADME, cell-free
NCI-H226 = test: Cytotoxicity against human NCI-H226 cells assessed cell growth; format: functional
A549 = test: Cytotoxicity against human A549 cells; format: functional, cell-based; summary of the method: as §1
Homo sapiens [11] = species on record: Homo sapiens; test: Stability in human plasma assessed as compound remaining at 40 uM after 3 hrs in presence of PBS and inorganic phosphate buffer
Homo sapiens [12] = species on record: Homo sapiens; test: Protein binding in human plasma at 1 uM; details: read-out: PPB (converted)
UACC-62 = test: Cytotoxicity against human UACC62 cells assessed cell growth; format: functional
Candida albicans = test: Antifungal activity against Candida albicans 44506 after 24 hrs by broth dilution assay; format: functional; details: Candida albicans, 44506, 24 h; summary of the method: as §2
SN12C = test: Cytotoxicity against human SN12C cells assessed cell growth; format: functional
MDA-MB-435 = test: Cytotoxicity against human MDA-MB-435 cells assessed cell growth; format: functional

Q: What does the source list for CC(=O)N(C)CCc1cc(Br)c(OCCCNc2ncn(C)c3ncnc2-3)c(Br)c1 [APHROCALLISTIN]?
A: IC50 (ASPC1): > 100 µM; Activity (SNB-19): 71.64%; Activity (DU-145): 102.31%; IC50 (MIA PaCa-2): 26.6 µM; remaining at 1 h, 1 µM [1]: 118%; Activity (HOP-92): 75.25%; Activity (SK-MEL-5): 20%; Activity (EKVX): 45.38%; Activity (MOLT-4): 50.93%; solubility [2]: > 267 µg/mL; Activity (SK-MEL-28): 84.58%; Activity (SK-OV-3): 94.44%; Activity (SF-539): 80.09%; Activity (PANC-1): Active; Activity (NCI-H322M): 76.48%; Activity (ACHN): 69.23%; Activity (T47D): 26.91%; Activity (HCT-15): 99.13%; Activity (OVCAR-3): 87.3%; MIC (Pseudomonas aeruginosa): > 500 µg/mL; Papp at 50 µM [3]: 201 ×10⁻⁶ cm/s; remaining at 1 h, 1 µM [4]: 1.44%; Activity (HOP-62): 71.38%; remaining at 3 h, 40 µM [5]: 79.6%; fraction unbound at 10 µM [6]: 0.309; fraction unbound at 10 µM (Homo sapiens [7]): 0.103; MIC (Staphylococcus aureus): 250 µg/mL (≈ 463 µM); Activity (HT-29): 88.11%; IC50 (DLD-1): 7.5 µM; Activity (Nucleic Acid): inactive; fraction unbound at 10 µM (Homo sapiens [8]): 0.103; Activity (SF-268): 97.87%; Activity (TK-10): 89.47%; Activity (NCI-H23): 42.18%; remaining at 3 h, 40 µM [9]: 96.3%; Activity (SNB-75): 81.17%; Activity (HCC 2998): 65.57%; fraction unbound at 10 µM [10]: 0.309; Activity (NCI-H226): 44.72%; IC50 (A549): 15.9 µM; remaining at 3 h, 40 µM (Homo sapiens [11]): 76.6%; fraction unbound at 1 µM (Homo sapiens [12]): 0.044; Activity (UACC-62): 79.32%; MIC (Candida albicans): 250 µg/mL (≈ 463 µM); Activity (SN12C): 92.68%; Activity (MDA-MB-435): 62.57%
